{"source": "paper PMC2885539", "about": "(Archives of biochemistry and biophysics, 2010)", "key": {"Solute properties": {"assay": "Solute properties", "type": "physicochemical", "conditions": "known charge of the trivalent peptide"}, "[1]": {"assay": "Net charge estimated by fitting Donnan equilibrium theory to uptake data", "type": "physicochemical, bovine", "conditions": "average of individual explants, mean ± SD, n = 68", "how_it_was_run": "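Bovine cartilage disks (3-mm, L1/L2) equilibrated 48 h at 4°C in PBS with 0.1% BSA, 0.01% NaN₃ and protease inhibitors containing ¹²⁵I-labelled peptide. Disk and bath counted by gamma counter. Uptake ratio: tissue concentration per water weight over bath concentration. sGAG measured by DMMB after proteinase-K digestion. Z is the exponent of a power-law relating peptide uptake to Na⁺ partitioning calculated from each specimen's GAG density.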"}, "[2]": {"assay": "Calculated diffusion times and temperature effect"}, "[3]": {"assay": "Equilibrium uptake / competitive binding in adult bovine cartilage", "conditions": "labeled vs unlabeled Pf-pep"}, "[4]": {"conditions": "vs native BSA, ref [21]–[23]; cited from earlier work"}, "[5]": {"conditions": "intra-articular injection, ref [47]; cited from earlier work"}, "[6]": {"conditions": "ref [17], [18]; cited from earlier work"}, "[7]": {"conditions": "cited from earlier work"}}, "note": "“Also recorded” adds a separate entry of the source."}
{"compound": "Arg-Tyr-Lys-Arg-Thr [Pf-pep]", "values": [{"measurement": "known net charge", "setting": "Solute properties", "value": "+3"}, {"measurement": "average net charge Z", "setting": "[1]", "value": "+3.07 ± 0.74"}, {"measurement": "characteristic time lag L^2/6D", "setting": "[2]; L = 1 mm, D ~1×10^−6 cm^2/s", "value": "~ 27 min"}, {"measurement": "factor of increase of diffusion coefficient at 37°C", "setting": "[2]; Stokes-Einstein relation, from room temperature to 37°C", "value": "~ 1.4"}, {"measurement": "diffusion time constant δ^2/(π^2D)", "setting": "[2]; δ = 400 μm, D ~1×10^−6 cm^2/s", "value": "~ 2.7 min"}, {"measurement": "binding to sites within cartilage", "setting": "[3]", "value": "negligible binding; also recorded: little or no binding of Pf-pep to sites within the tissue; also recorded: did not show measurable binding to the negatively charged GAG chains in cartilage"}]}
{"compound": "cationized bovine serum albumin (BSA): cationized bovine serum albumin", "values": [{"measurement": "uptake and retention in murine cartilage", "setting": "[4]", "value": "increased uptake and prolonged retention via binding within murine cartilage compared to native BSA"}]}
{"compound": "O=C(O)c1ccccc1O", "note": "[salicylate]", "values": [{"measurement": "clearance time from synovial fluid", "setting": "[5]", "value": "1 to 5", "unit": "h"}]}
{"compound": "O=C(O)Cc1ccccc1Nc1c(Cl)cccc1Cl", "note": "[diclofenac]", "values": [{"measurement": "clearance time from synovial fluid", "setting": "[5]", "value": "1 to 5", "unit": "h"}]}
{"compound": "insulin-like growth factor-1 [IGF-1]", "values": [{"measurement": "binding to IGFBPs in cartilage ECM", "setting": "[6]", "value": "binds to specific IGF binding proteins (IGFBPs)"}]}
{"compound": "OC[C@H]1OC(O)[C@H](O)[C@@H](O)[C@@H]1O", "note": "(stereo partly drawn) [glucose]", "values": [{"measurement": "variation of diffusivity with tissue depth", "setting": "[7]; ref [42]", "value": "did not vary significantly with tissue depth"}]}
{"compound": "CN(C)c1ccc2c(-c3ccccc3C(=O)[O-])c3ccc(N(C)C)cc3[o+]c2c1", "note": "[tetramethylrhodamine]", "values": [{"measurement": "effect of static compression on diffusivity", "setting": "[7]; TMR, ref [49], [50]", "value": "reduced the diffusivities"}]}
